Results published in ChEMBL document CHEMBL3734708, “Synthesis, cytotoxicity and antiviral evaluation of new series of imidazo[4,5-g]quinoline and pyrido[2,3-g]quinoxalinone derivatives” (Eur J Med Chem, 2015).

How the values were obtained:
[1] = Cytotoxicity against human MT4 cells assessed as reduction in cell proliferation after 96 hrs by MTT assay; assay type: cell-based
Procedure, shortened: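 MT-4 cells in exponential growth seeded at 1 × 10^5 cells/mL in RPMI-1640 with 10% FBS and penicillin/streptomycin. Cultured with serial compound dilutions at 37 °C, 5% CO2. MTT viability after 96 h. CC50 by linear regression against untreated controls. Mean of three independent determinations.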

[2] = system: Human immunodeficiency virus 1; experiment: Antiviral activity against HIV-1 3B infected in human MT4 cells assessed as protection against virus-induced cytopathic effect after 4 days by MTT assay; assay type: functional, organism-based; settings: Human immunodeficiency virus 1, 3B, MT4, 96 h
Procedure, shortened: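 MT-4 cells (1 × 10^4/well in RPMI) with or without serial compound dilutions, infected with HIV-1 at 100 CCID50 (m.o.i. 0.01). After 4 days at 37 °C, protection from cytopathogenicity read by MTT. EC50 by linear regression versus untreated controls; mean of three independent determinations.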

[3] = Cytotoxicity against MDBK cells assessed as reduction in cell viability after 72 hrs by MTT assay; assay type: cell-based, Bos taurus; settings: cattle
Procedure, shortened: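 MDBK cells seeded at 6 × 10^5 cells/mL in MEM-E with L-glutamine, 1 mM sodium pyruvate, kanamycin and 10% horse serum. Mock-infected cultures held with serial compound dilutions at 37 °C, 5% CO2. MTT viability read after 72 h. 50% cytotoxic concentration from linear regression as % of untreated controls. Three independent determinations.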

[4] = system: Bovine viral diarrhea virus 1; experiment: Antiviral activity against BVDV NADL ATCC VR-534 infected in MDBK cells assessed as protection against virus-induced cytopathic effect after 3 or 4 days by MTT assay; assay type: functional, organism-based; settings: Bovine viral diarrhea virus isolates and strains, NADL ATCC VR-534, MDBK
Procedure, shortened: (§1)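 BHK-21 (YFV, Reo-1) or MDBK (BVDV) cells seeded at 5 × 10^4 or 3 × 10^4 cells/well and grown overnight to confluence. Monolayers infected at m.o.i. 0.01 in maintenance medium (MEM-Earle, 0.5% inactivated FBS). Serial compound dilutions added 2 h after infection; 37 °C for 3-4 days. Viability read by MTT. EC50 by linear regression versus untreated controls; mean of three determinations.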

[5] = Cytotoxicity against BHK21 cells assessed as reduction in cell viability after 72 hrs by MTT assay; assay type: cell-based, Mesocricetus auratus, BHK-21; settings: hamster
Procedure, shortened: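 BHK cells seeded at 1 × 10^6 cells/mL in MEM-E with L-glutamine, 1 mM sodium pyruvate, kanamycin and 10% FBS. Mock-infected cells exposed to serial dilutions of compound at 37 °C, 5% CO2, run in parallel with the antiviral assays. Viability by MTT at 72 h. CC50 by linear regression vs untreated controls. Mean of three independent determinations.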

[6] = system: Yellow fever virus; experiment: Antiviral activity against YFV 17-D vaccine (Stamaril Pasteur J07B01) infected in BHK21 cells assessed as protection against virus-induced cytopathic effect after 3 or 4 days by MTT assay; assay type: functional, organism-based; settings: BHK-21; procedure, shortened: as §1
[7] = system: Mammalian orthoreovirus 1; experiment: Antiviral activity against Reovirus 1 ATCC VR- 214 infected in BHK21 cells assessed as protection against virus-induced cytopathic effect after 3 or 4 days by MTT assay; assay type: functional, cell-based; settings: Mammalian orthoreovirus 1, ATCC VR- 214, BHK-21; procedure, shortened: as §1
[8] = Cytotoxicity against african green monkey Vero 76 cells assessed as reduction in cell viability after 48 to 96 hrs by MTT assay; assay type: cell-based; settings: chlorocebus sabaeus
Procedure, shortened: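 Vero-76 cells plated at 4 × 10^5 cells/mL in D-MEM with L-glutamine, kanamycin and 10% FBS. Incubated with serial dilutions of test compounds at 37 °C, 5% CO2 for 48-96 h. Viability by MTT. CC50 by linear regression relative to untreated cells. Mean of three independent runs.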

[9] = system: Coxsackievirus B5; experiment: Antiviral activity against CVB-5 virus Faulkner ATCC VR-185 infected in african green monkey Vero-76 cells after 3 days by plaque reduction assay; assay type: functional, organism-based; settings: Enterovirus B, Faulkner ATCC VR-185, Vero 76, 72 h
[10] = system: Human poliovirus 1 strain Sabin; experiment: Antiviral activity against Human poliovirus 1 strain Sabin 1 virus infected in african green monkey Vero-76 cells after 2 days by plaque reduction assay; assay type: functional, organism-based; settings: Enterovirus C, 1, Vero 76, 48 h
[11] = system: Respiratory syncytial virus; experiment: Antiviral activity against RSVA2 ATCC VR-1540 infected in african green monkey Vero-76 cells after 5 days by plaque reduction assay; assay type: functional, organism-based; settings: human respiratory syncytial virus, A2 ATCC VR-1540, Vero 76, 120 h
[12] = system: Vesicular stomatitis virus; experiment: Antiviral activity against VSV Indiana ATCC VR-158 infected in african green monkey Vero-76 cells after 2 days by plaque reduction assay; assay type: functional, organism-based; settings: Indiana ATCC VR-158, Vero 76, 48 h
[13] = system: Vaccinia virus; experiment: Antiviral activity against VV Elstree ATCC VR-1549 infected in african green monkey Vero-76 cells after 3 days by plaque reduction assay; assay type: functional, organism-based; settings: Orthopoxvirus vaccinia, Elstree ATCC VR-1549, Vero 76, 72 h
[14] = system: Human alphaherpesvirus 1; experiment: Antiviral activity against HSV-1 KOS ATCC VR- 1493 infected in african green monkey Vero-76 cells after 3 days by plaque reduction assay; assay type: functional, organism-based; settings: Human alphaherpesvirus 1, KOS ATCC VR1493, Vero 76, 72 h

SMILES	CC50 at 96 h [1] [µM]	EC50 [2] [µM]	CC50 at 72 h [3] [µM]	EC50 [4] [µM]	CC50 at 72 h [5] [µM]	EC50 [6] [µM]	EC50 [7] [µM]	CC50 [8] [µM]	EC50 [9] [µM]	EC50 [10] [µM]	EC50 [11] [µM]	EC50 [12] [µM]	EC50 [13] [µM]	EC50 [14] [µM]
Cn1c(=O)c(-c2cccs2)nc2c(Cl)c3ncccc3cc21	> 100	> 100	> 100	2	> 100	> 100	> 100	> 100	> 100	> 100	> 100	> 100	> 100	> 100
Cn1c(=O)c(Cc2ccccc2)nc2c(Cl)c3ncccc3cc21	> 100	> 100	> 100	10	> 100	> 100	> 100	> 100	> 100	> 100	> 100	> 100	> 100	> 100
O=c1c(-c2ccccc2)nc2c(Cl)c3ncccc3cc2n1Cc1ccc([N+](=O)[O-])cc1	> 100	> 100	> 100	> 100	> 100	> 100	> 100	> 100	> 100	> 100	> 100	> 100	> 100	> 100
O=c1c(-c2cccs2)nc2cc3cccnc3c(Cl)c2n1C1CCCCC1	> 100	> 100	> 100	15	> 100	> 100	> 100	> 100	> 100	> 100	> 100	> 100	> 100	> 100
COc1nc2cc3cccnc3c(Cl)c2nc1Cc1ccccc1	> 100	> 100	> 100	6	> 100	> 100	> 100	> 100	> 100	> 100	> 100	> 100	> 100	> 100
C[C@@]1(O)[C@H](O)[C@@H](CO)O[C@H]1n1ccc(N)nc1=O	–	–	–	–	–	–	> 100	16	–	–	–	–	–	–
C[C@@]1(O)[C@H](O)[C@@H](CO)O[C@H]1n1cnc2c(=O)[nH]c(N)nc21 [2'-B-METHYL-GUANOSINE]	–	–	> 100	–	1.1	> 100	1.9	–	–	–	–	–	–	–
C#C[C@@]1(O)[C@H](O)[C@@H](CO)O[C@H]1n1ccc(N)nc1=O [2'-ETHYNYL-D-CYTIDINE]	–	–	–	–	–	–	–	–	> 100	27	23	–	–	–
O=c1cnn([C@@H]2O[C@H](CO)[C@@H](O)[C@H]2O)c(=O)[nH]1 [6-AZAURIDINE]	–	–	–	–	–	–	–	–	≥ 12.5	–	–	1.2	–	–
Nc1nc2c(ncn2COCCO)c(=O)[nH]1 [ACYCLOVIR]	–	–	–	–	–	–	–	–	> 100	–	–	–	–	–
Nc1ccn(C[C@@H](CO)OCP(=O)(O)O)c(=O)n1 [CIDOFOVIR]	–	–	–	–	–	–	–	–	> 100	–	–	–	19	–
